Measured values taken from ChEMBL document CHEMBL1152985, “Contributions of the combined effects of topoisomerase mutations toward fluoroquinolone resistance in Escherichia coli” (2007).

What was measured:
[1] = test system: Escherichia coli; experiment: Antibacterial activity against Escherichia coli SKM18 containing gyrA L83, Y87 and parC I80, G84 mutants assessed as increase in MIC by Etest relative to MIC for Escherichia coli SKM9 containing gyrA L83, Y87 and parC L80 mutants
[2] = test system: Escherichia coli; experiment: Antibacterial activity against Escherichia coli 1608 containing gyrA L83 mutant assessed as increase in MIC by Etest relative to MIC for wild type Escherichia coli 1609; assay type: functional
Summary of the method: (§1)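 Defined isogenic E. coli strains in a C600 background (parent 1609); mutations introduced by λ Red recombineering with temperature-sensitive pSIM5, overnight recovery after electroporation, plasmid cured at 37°C. Fluoroquinolone MICs were read by Etest per the manufacturer's instructions. MICs above the Etest limit were measured by broth macrodilution per CLSI guidelines. Results are expressed as fold change in MIC relative to the comparator strain.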

[3] = test system: Escherichia coli; experiment: Antibacterial activity against Escherichia coli 1596 containing gyrA L83 and parC I80, G84 mutants assessed as increase in MIC by Etest relative to MIC for Escherichia coli 1608 containing gyrA mutant; assay type: functional
Summary of the method: as §1

[4] = test system: Escherichia coli; experiment: Antibacterial activity against Escherichia coli 1596 containing parC K84 mutant assessed as decrease in MIC by Etest relative to MIC for Escherichia coli 1608 containing gyrA mutant; assay type: functional
Summary of the method: as §1

[5] = test system: Escherichia coli; experiment: Antibacterial activity against Escherichia coli 1608 containing gyrA L83, Y87 mutants assessed as increase in MIC by Etest relative to MIC for wild type Escherichia coli 1609
[6] = test system: Escherichia coli; experiment: Antibacterial activity against Escherichia coli SKM9 containing gyrA L83, Y87 and parC L80 mutants assessed as increase in MIC by Etest relative to MIC for Escherichia coli 1596 containing gyrA L83 and parC L80 mutants

SMILES | Ratio [1] | Ratio [2] | Ratio [3] | MIC [4] | Ratio [5] | Ratio [6]
COc1c(N2C[C@@H]3CCCN[C@@H]3C2)c(F)cc2c(=O)c(C(=O)O)cn(C3CC3)c12 [MOXIFLOXACIN] | 10 | 1 | 1 | 0.028 µg/mL | 5 | 9
CO/N=C1\CN(c2nc3c(cc2F)c(=O)c(C(=O)O)cn3C2CC2)CC1CN (configuration not stated) [GEMIFLOXACIN] | – | – | 1 | 0.007 µg/mL | 5 | 9
C[C@H]1COc2c(N3CCN(C)CC3)c(F)cc3c(=O)c(C(=O)O)cn1c23.C[C@H]1COc2c(N3CCN(C)CC3)c(F)cc3c(=O)c(C(=O)O)cn1c23.O [LEVOFLOXACIN] | – | – | 1 | – | 5 | 9
COc1c(N2CCNC(C)C2)c(F)cc2c(=O)c(C(=O)O)cn(C3CC3)c12 (configuration not stated) [GATIFLOXACIN] | 2 | – | 1 | – | 5 | 9
Cc1c(F)c(N2CCNC(C)C2)cc2c1c(=O)c(C(=O)O)cn2C1CC1 (configuration not stated) [GREPAFLOXACIN] | – | – | – | 0.014 µg/mL | – | –
CCn1cc(C(=O)O)c(=O)c2cc(F)c(N3CCNCC3)cc21 [NORFLOXACIN] | – | – | 5 | – | 5 | 9
C[C@@H]1CN(c2c(F)c(N)c3c(=O)c(C(=O)O)cn(C4CC4)c3c2F)C[C@H](C)N1 [SPARFLOXACIN] | – | – | – | 0.008 µg/mL | – | –
